{"source": "ChEMBL document CHEMBL2034888", "about": "“Synthesis, anticonvulsant activity, and neuropathic pain-attenuating activity of N-benzyl 2-amino-2-(hetero)aromatic acetamides” (Bioorg Med Chem, 2012)", "key": {"[1]": {"system": "Mus musculus", "test": "Anticonvulsant activity in ip dosed albino CF-1 mouse assessed as protection against maximal electroshock-induced seizure", "assay_type": "functional", "settings": "albino CF-1, ip"}, "[2]": {"test": "Neurotoxicity in ip dosed albino CF-1 mouse by rotorod test", "assay_type": "toxicity, organism-based", "settings": "in vivo"}, "[3]": {"system": "Mus musculus", "test": "Anticonvulsant activity in ip dosed albino CF-1 mouse assessed as protection against maximal electroshock-induced seizure after 0.5 hrs", "assay_type": "functional", "settings": "albino CF-1, ip"}, "[4]": {"test": "Neurotoxicity in ip dosed albino CF-1 mouse after 30 mins by rotorod test", "assay_type": "toxicity, organism-based", "settings": "in vivo"}, "[5]": {"system": "Mus musculus", "test": "Anticonvulsant activity in ip dosed NMRI mouse assessed as protection against maximal electroshock-induced seizure after 30 mins postdose", "assay_type": "functional", "settings": "0.5 h; for minimal effective dose: read-out: MED", "in_short": "(§1)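 Adult male NMRI mice given compound intraperitoneally; maximal electroshock seizure test run 30 min after dosing. Where a dose–response was run, ED50 in mg/kg was derived. Otherwise a minimal active dose was reported, or the percentage of mice protected at a single dose.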"}, "[6]": {"system": "Mus musculus", "test": "Anticonvulsant activity in ip dosed NMRI mouse assessed as protection against 6 Hz psychomotor seizure after 30 mins", "assay_type": "functional", "settings": "0.5 h", "in_short": "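Adult male NMRI mice dosed ip. Psychomotor seizures were induced by 6 Hz stimulation at 44 mA, 30 min after administration. ED50 in mg/kg was derived where determinable, otherwise a minimal active dose was reported.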"}, "[7]": {"system": "Mus musculus", "test": "Antinociceptive activity in ip dosed NMRI mouse neuropathic pain model assessed as protection against formalin-induced nociceptive behaviour after 30 mins", "assay_type": "functional", "settings": "0.5 h", "in_short": "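Formalin test in adult male NMRI mice used as a prescreen for pain attenuation, 30 min after ip administration. ED50 in mg/kg was derived where possible. Otherwise the percent protected after a single stated dose was reported.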"}, "[8]": {"test": "Neurotoxicity in ip dosed NMRI mouse after 30 mins by rotorod test", "assay_type": "toxicity, organism-based", "settings": "in vivo", "in_short": "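Neurological impairment was scored by rotorod in adult male NMRI mice 30 min after ip dosing. TD50 in mg/kg was derived where possible, otherwise the maximal tolerated dose was given.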"}, "[9]": {"system": "Mus musculus", "test": "Protective index, ratio of TD50 for NMRI mouse to ED50 for anticonvulsant activity in ip dosed NMRI mouse by maximal electroshock seizure test", "assay_type": "functional"}, "[10]": {"system": "Mus musculus", "test": "Protective index, ratio of TD50 for NMRI mouse to ED50 for antinociceptive activity in ip dosed NMRI mouse neuropathic pain model", "assay_type": "functional"}, "[11]": {"system": "Mus musculus", "test": "Toxicity in ip dosed NMRI mouse assessed as convulsions at 160 mg/kg, ip after 30 mins", "assay_type": "organism-based", "parameters": "dose 160 mg/kg, route intraperitoneal", "settings": "in vivo, 0.5 h", "in_short": "(§2)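 Adult male NMRI mice were dosed ip. Whole-animal pharmacological observation was made at the stated mg/kg dose, recording tremors, convulsions, writhing, impaired gait or mortality. Timing was 30 min post-dose.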"}, "[12]": {"system": "Mus musculus", "test": "Anticonvulsant activity in NMRI mouse assessed as protection against maximal electroshock-induced seizure at 140 mg/kg, ip after 30 mins", "assay_type": "functional", "settings": "route intraperitoneal", "in_short": "as §1"}, "[13]": {"system": "Mus musculus", "test": "Toxicity in ip dosed NMRI mouse assessed as impaired gait at 100 mg/kg, ip after 30 mins", "assay_type": "organism-based", "parameters": "dose 100 mg/kg, route intraperitoneal", "settings": "in vivo, 0.5 h", "in_short": "as §2"}, "[14]": {"system": "Mus musculus", "test": "Toxicity in ip dosed NMRI mouse assessed as tremors at 100 mg/kg, ip after 30 mins", "assay_type": "organism-based", "parameters": "dose 100 mg/kg, route intraperitoneal", "settings": "in vivo, 0.5 h", "in_short": "as §2"}}}
{"smiles": "CC(=O)NC(C(=O)NCc1ccccc1)c1cc2ccccc2o1", "note": "(racemic)", "values": [{"measurement": "ED50", "setting": "[1]", "value": 100, "unit": "mg/kg"}, {"measurement": "TD50", "setting": "[2]", "value": 100, "unit": "mg/kg"}]}
{"smiles": "CC(=O)NC(C(=O)NCc1ccccc1)c1nccs1", "note": "(racemic)", "values": [{"measurement": "ED50", "setting": "[3]", "value": 12, "unit": "mg/kg"}, {"measurement": "TD50 at 0.5 h", "setting": "[4]", "value": 69, "unit": "mg/kg"}]}
{"smiles": "CC(=O)NC(C(=O)NCc1ccccc1)c1ccco1", "note": "(racemic)", "values": [{"measurement": "ED50", "setting": "[3]", "value": 10, "unit": "mg/kg"}, {"measurement": "TD50 at 0.5 h", "setting": "[4]", "value": 40, "unit": "mg/kg"}]}
{"smiles": "CCC1(c2ccccc2)C(=O)NC(=O)NC1=O", "note": "[PHENOBARBITAL]", "values": [{"measurement": "ED50", "setting": "[5]", "value": 22, "unit": "mg/kg"}]}
{"smiles": "NC(C(=O)NCc1ccccc1)c1cnccn1", "note": "(racemic)", "values": [{"measurement": "ED50", "setting": "[5]", "value": 85, "unit": "mg/kg"}, {"measurement": "minimal effective dose", "setting": "[6]; read-out: MED", "value": 28, "unit": "mg/kg"}, {"measurement": "ED50", "setting": "[7]", "value": "> 160", "unit": "mg/kg"}, {"measurement": "TD50 at 0.5 h", "setting": "[8]", "value": "> 160", "unit": "mg/kg"}, {"measurement": "Ratio TD50/ED50", "setting": "[9]", "value": ">1.9"}, {"measurement": "Ratio TD50/ED50", "setting": "[10]", "value": ">1"}]}
{"smiles": "COC[C@@H](NC(C)=O)C(=O)NCc1ccccc1", "note": "[LACOSAMIDE]", "values": [{"measurement": "ED50", "setting": "[5]", "value": 3.3, "unit": "mg/kg"}, {"measurement": "ED50", "setting": "[6]", "value": 10, "unit": "mg/kg"}, {"measurement": "ED50", "setting": "[7]", "value": 15, "unit": "mg/kg"}, {"measurement": "Ratio TD50/ED50", "setting": "[9]", "value": 5.8}, {"measurement": "Ratio TD50/ED50", "setting": "[10]", "value": 1.3}]}
{"smiles": "CC(=O)NC(C(=O)NCc1ccccc1)c1cnccn1", "note": "(racemic)", "values": [{"measurement": "ED50", "setting": "[3]", "value": 15, "unit": "mg/kg"}, {"measurement": "TD50 at 0.5 h", "setting": "[4]", "value": 58, "unit": "mg/kg"}]}
{"smiles": "NC(C(=O)NCc1ccccc1)c1cccnc1", "note": "(racemic)", "values": [{"measurement": "minimal effective dose", "setting": "[5]", "value": 120, "unit": "mg/kg"}, {"measurement": "ED50", "setting": "[6]", "value": "> 210", "unit": "mg/kg"}, {"measurement": "ED50", "setting": "[7]", "value": 74, "unit": "mg/kg"}]}
{"smiles": "CCCC(CCC)C(=O)[O-].[Na+]", "note": "[VALPROATE SODIUM]", "values": [{"measurement": "ED50", "setting": "[5]", "value": 270, "unit": "mg/kg"}]}
{"smiles": "NC(C(=O)NCc1ccccc1)c1nccs1", "note": "(racemic)", "values": [{"measurement": "ED50", "setting": "[5]", "value": 67, "unit": "mg/kg"}, {"measurement": "ED50", "setting": "[6]", "value": "> 140", "unit": "mg/kg"}, {"measurement": "ED50", "setting": "[7]", "value": 45, "unit": "mg/kg"}, {"measurement": "MTD at 0.5 h", "setting": "[8]", "value": 140, "unit": "mg/kg"}, {"measurement": "Ratio TD50/ED50", "setting": "[9]", "value": "<2.1"}, {"measurement": "Ratio TD50/ED50", "setting": "[10]", "value": "<3.1"}]}
{"smiles": "NC(C(=O)NCc1ccccc1)c1cccs1", "note": "(racemic)", "values": [{"measurement": "minimal effective dose", "setting": "[5]", "value": 68, "unit": "mg/kg"}, {"measurement": "ED50", "setting": "[6]", "value": "> 91", "unit": "mg/kg"}, {"measurement": "ED50", "setting": "[7]", "value": 48, "unit": "mg/kg"}, {"measurement": "MTD at 0.5 h", "setting": "[8]", "value": 51, "unit": "mg/kg"}, {"measurement": "Ratio TD50/ED50", "setting": "[9]", "value": "<0.8"}, {"measurement": "Ratio TD50/ED50", "setting": "[10]", "value": "<1.1"}, {"measurement": "Activity", "setting": "[11]", "value": "Toxic"}]}
{"smiles": "Cc1ccc(C(N)C(=O)NCc2ccccc2)o1", "note": "(racemic)", "values": [{"measurement": "minimal effective dose", "setting": "[5]", "value": 100, "unit": "mg/kg"}, {"measurement": "ED50", "setting": "[6]", "value": "> 140", "unit": "mg/kg"}, {"measurement": "ED50", "setting": "[7]", "value": "> 78", "unit": "mg/kg"}, {"measurement": "Activity", "setting": "[12]", "value": 100, "unit": "%"}, {"measurement": "Activity", "setting": "[13]", "value": "Toxic"}, {"measurement": "Activity", "setting": "[14]", "value": "Toxic"}]}
{"smiles": "CC(=O)NC(C(=O)NCc1ccccc1)c1ccc(C)o1", "note": "(racemic)", "values": [{"measurement": "ED50", "setting": "[3]", "value": 19, "unit": "mg/kg"}, {"measurement": "TD50 at 0.5 h", "setting": "[4]", "value": 75, "unit": "mg/kg"}]}
{"smiles": "NC(C(=O)NCc1ccccc1)c1cc2ccccc2s1", "note": "(racemic)", "values": [{"measurement": "ED50", "setting": "[5]", "value": 120, "unit": "mg/kg"}, {"measurement": "ED50", "setting": "[6]", "value": "> 170", "unit": "mg/kg"}, {"measurement": "ED50", "setting": "[7]", "value": 66, "unit": "mg/kg"}]}
